Test results: ChEMBL document CHEMBL1135597, “A thymidine phosphorylase-stable analogue of BVDU with significant antiviral activity” (J Med Chem, 2002)
≈ marks a conversion by molar mass, not a printed value.

What was measured:
E6SM = test: […] in E6SM cell cultures of human embryonic skin-muscle; type: functional
Human alphaherpesvirus 1 [1] = test: Inhibitory activity against HSV-1 (McIntyre) replication in E6SM cell cultures of human embryonic skin-muscle; type: functional, organism-based; conditions: Human alphaherpesvirus 1, E6SM
Method in brief: (§1)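 Confluent human embryonic skin-muscle (E6SM) cell cultures were infected with 100 CCID50 of virus. After 1 h adsorption, residual virus was removed and cultures were incubated with test compound at varying concentrations […]. Cytopathicity was scored once complete in infected control cultures. EC50 is the concentration that inhibits virus-induced cytopathicity by 50%.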

[2] = Inhibitory activity against HSV-1 (KOS) replication in E6SM cell cultures of human embryonic skin-muscle; type: functional, cell-based; conditions: Human alphaherpesvirus 1, E6SM; method in brief: as §1
[3] = Inhibitory activity against TK-deficient HSV-1 (KOS) replication in E6SM cell cultures of human embryonic skin-muscle; type: functional, cell-based; conditions: Human alphaherpesvirus 1, E6SM; method in brief: as §1
Human alphaherpesvirus 1 [4] = test: Inhibitory activity against HSV-1 (F) replication in E6SM cell cultures of human embryonic skin-muscle; type: functional, organism-based; conditions: Human alphaherpesvirus 1, E6SM; method in brief: as §1
Vaccinia virus = test: Inhibitory activity against vaccinia virus (VV) replication in E6SM cell cultures of human embryonic skin-muscle; type: functional, organism-based; conditions: Orthopoxvirus vaccinia; method in brief: as §1
[5] = tested on: Vesicular stomatitis virus; test: Inhibitory activity against vesicular stomatitis virus (VSV) replication in E6SM cell cultures of human embryonic skin-muscle; type: functional, organism-based; method in brief: as §1

Compound	MCC (E6SM)	EC50 (Human alphaherpesvirus 1 [1])	EC50 [2]	EC50 [3]	EC50 (Human alphaherpesvirus 1 [4])	EC50 (Vaccinia virus)	EC50 [5]
O=c1[nH]c(=O)n([C@@H]2CO[C@H](CO)C2)cc1/C=C/Br	> 400 µg/mL	9.6 µg/mL (≈ 30.3 µM)	2.6 µg/mL (≈ 8.2 µM)	> 400 µg/mL	1.9 µg/mL (≈ 5.99 µM)	> 400 µg/mL	> 400 µg/mL
Nc1nc2c(ncn2COCCO)c(=O)[nH]1 [ACYCLOVIR]	> 400 µg/mL	0.077 µg/mL (≈ 0.342 µM)	0.077 µg/mL (≈ 0.342 µM)	48 µg/mL (≈ 213 µM)	0.077 µg/mL (≈ 0.342 µM)	> 400 µg/mL	> 400 µg/mL
O=c1[nH]c(=O)n([C@H]2C[C@H](O)[C@@H](CO)O2)cc1/C=C/Br [BRIVUDINE]	> 400 µg/mL	0.026 µg/mL (≈ 0.078 µM)	0.026 µg/mL (≈ 0.078 µM)	240 µg/mL (≈ 720 µM)	0.026 µg/mL (≈ 0.078 µM)	1.9 µg/mL (≈ 5.7 µM)	> 400 µg/mL
Nc1nc2c(ncn2COC(CO)CO)c(=O)[nH]1 [GANCICLOVIR]	> 100 µg/mL	0.019 µg/mL (≈ 0.0744 µM)	0.019 µg/mL (≈ 0.0744 µM)	2.4 µg/mL (≈ 9.4 µM)	0.019 µg/mL (≈ 0.0744 µM)	> 100 µg/mL	> 100 µg/mL
NC(=O)c1ncn([C@@H]2O[C@H](CO)[C@@H](O)[C@H]2O)n1 [RIBAVIRIN]	> 400 µg/mL	240 µg/mL (≈ 983 µM)	48 µg/mL (≈ 197 µM)	240 µg/mL (≈ 983 µM)	48 µg/mL (≈ 197 µM)	240 µg/mL (≈ 983 µM)	> 400 µg/mL
